The test system of the data set is MS2 coat protein. In words: apparent Kd, MS2 coat protein; higher = weaker binding; RNA-MaP array; FMN 200 µM where present. Put shortly:
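Green signal from SNAP-549-labelled MS2 coat protein was normalised to red-channel RNA signal and to the median Fmax of control clusters. The protein was titrated from 0.7 or 1.5 nM, doubling to 3 µM, without and then with constant ligand, over designs transcribed by stalled E. coli RNA polymerase on Illumina sequencing-chip clusters, in 100 mM Tris-HCl pH 7.5, 80 mM KCl, 4 mM MgCl2, BSA, DTT, yeast tRNA and Tween-20. The apparent Kd is the median of filtered per-cluster binding-curve fits.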

Setting [1] is: designed as: OFF switch for flavin mononucleotide, no ligand.
[2] abbreviates: ligand present: flavin mononucleotide, designed as: OFF switch for flavin mononucleotide.
Where [3] appears, read: designed as: ON switch for flavin mononucleotide, no ligand.
Setting [4] is: ligand present: flavin mononucleotide, designed as: ON switch for flavin mononucleotide.

As a reminder, the apparent Kd is the concentration giving half-maximal binding under the conditions of the assay.

With “GUCAGCUCGUGAGGAUAUACAUGUGCUGGAGACAGCACUAAUUAAAUCACAUGAGGAUCACCCAUGUAGAAGGCACGAGCUGAU”, the “apparent Kd” value reads like this: under setting [1], 16.6 nM; under setting [2], 26.4 nM.
Take “ACGUGUUAUACAGGAUAUGUUUAGGUACAAUCAUCCAGCUAUUAAUUUAUUACAGAAGGGUAAACAUGAGGAUCACCCAUGUCA”: the “apparent Kd” value is, setting by setting: under setting [1], 26 nM; under setting [2], 15.9 nM.
“CCGGAAGUACAGGAUAUAGGAGUCGAUAGACUCCUAGAAGGGUAUACAUGAGGAUCACCCAUGUGUCCUACCGG”: the “apparent Kd” value under setting [1] was determined as 29.6 nM and the “apparent Kd” value under setting [2] came to 33.4 nM.
As to “GAUCCACAUGAGGAUCACCCAUGUGAGGAUAUGAUACUAUGUACUUCGGUACAUAGUAUCAGAAGGCACAGGUC”, the “apparent Kd” value is 51.4 nM under setting [1] and 160 nM under setting [2].
Take “AGCAUGUAAGGAUAUGCAAGUGGUACGGAUAGUACCAGAAAGCAGAAGGUACAUGAGGAUCACCCAUGUGCUCC”: the “apparent Kd” value under setting [1] came to 28.2 nM and the “apparent Kd” value under setting [2] was found to be 55.2 nM.
For “UUAUACGUUGAGGAUAUGUCAUUUAGUAUAGUUACAGAAGGCGAUACAUGAGGAUCACCCAUGUUUAUGGGCAU”, the “apparent Kd” value by setting is: under setting [1], 239 nM; under setting [2], 164 nM.
With “GCGUAUAUAUUAUUUAUUUAACUGUCAGAAGGUGAGAAGACGACAUGAGGAUCACCCAUGUUAUUCAAGGAUAUGAUAAUGCGC”, the “apparent Kd” value runs as follows: under setting [3], 13.5 nM; under setting [4], 8.94 nM.
“CGCUAAGAGAACGAUACGAGAAGACAUGAGGAUCACCCAUGUAGAAGGACAACGGAAUAAACGUUGUAGGAUAUACACUUAGCG”: the “apparent Kd” value was 15 nM under setting [1] and 20.6 nM under setting [2].
Take “UGGUACUAGGGAGGAUAUGGGAAGAUACAUGAGGAUCACCCAUGUUUAAGAAUGCCGAGAGGCAUCUAGAAGGCCCUAGUACCU”: the “apparent Kd” value is, setting by setting: under setting [3], 877 nM; under setting [4], 115 nM.
Turning to “AAACAUGUCCGAGGAUAUCUGAGAUCAUUUUCAAGAGAAGGCGGACAUGAGGAUCACCCAUGUCUCUCCUCAUCAACUCCAAAG”, the “apparent Kd” value was 7.22 nM under setting [1] and 35.6 nM under setting [2].
For “UGGUGAAUUGAGAAGGGAACAGAUGUAGCUCCACAUGAGGAUCACCCAUGUUCAGGAUAUCAGUGCCCGACCUUGAGCGGUCGC”, the “apparent Kd” value under setting [1] was determined as 7.92 nM and the “apparent Kd” value under setting [2] came out at 11.8 nM.
Turning to “AGGUGACAUGAGGAUCACCCAUGUCAGGAUAUAUACACCGCCGGCGUGAAGCCAGCGGAUAGAAGGGACAAAAU”, the “apparent Kd” value is, setting by setting: under setting [1], 15.4 nM; under setting [2], 16.9 nM.
With “UCGAGUCAUGAGAAGGACUGAUGUUACAUGAGGAUCACCCAUGUCAUGGGUAGGAUAUCAUUGACACGGCUGUACCUCUCUUAC”, the “apparent Kd” value reads like this: under setting [3], 196 nM; under setting [4], 47.7 nM.
For the sequence “GGUAUGCAGCAGGAUAUCCAUCCGCGGUAUGGUGGAGAAGGGCUGACAUGAGGAUCACCCAUGUGCGUCCUAGG”, the “apparent Kd” value worked out at 32.8 nM under setting [1] and 87.6 nM under setting [2].
In the case of “GGAUCGAGUGUGAGGAUAUGCUGGUCCUUGGAUCAGCAGAAGGCACAUGAGGAUCACCCAUGUGUUCCCGGUCC”, the “apparent Kd” value was determined as 48.9 nM under setting [1] and 577 nM under setting [2].
With “AACCUAUUACAGAAGGCCAGCUACAUGAGGAUCACCCAUGUCGAGUCAUGGAGGAUAUGUAGUAAUUUACUCACAAAUAAGUGC”, the “apparent Kd” value came to 33.6 nM under setting [3] and 5.16 nM under setting [4].
Consider “UUGGACGUCGUAGGAUAUGUAGGAUAUUCCUACAUGAGGAUCACCCAUGUAGACAUGGAAGAAGGACAGAAGGACGAUGUCCAU”, for which the “apparent Kd” value amounted to 25.9 nM under setting [3] and 4.79 nM under setting [4].
As to “UCAGUAGAGUCAGGAUAUACGUCCAAAUUUCCUCACAUGAGGAUCACCCAUGUAGAAGGGACUCUACUGUAAGUCGGAAACGAC”, the “apparent Kd” value under setting [1] turned out to be 7.42 nM and the “apparent Kd” value under setting [2] came out at 31 nM.
In the case of “UUACUUUUACAGAAGGUUUAAUAAUAUAUAAGAGAAGGAUAUGUAACAUGAGGAUCACCCAUGUUUCACCCAUAUGAGGAUCAU”, the “apparent Kd” value by setting is: under setting [1], 8.12 nM; under setting [2], 7.78 nM.
Regarding “GACAGCGACACAGGAUAUGUCAAUUUUACAUGAGGAUCACCCAUGUCCGAAGCAGAAGGGUGAUCGCACGCACACUAAGCCAUG”, the “apparent Kd” value came out at 86.5 nM under setting [3] and 98.3 nM under setting [4].
Regarding “AGAACGUCAGGAUAUCGAACAACAAGUAAAUAGAGAAGAAGCGAGAAGGGACAUGAGGAUCACCCAUGUAAGAA”, the “apparent Kd” value amounted to 57.6 nM under setting [1] and 45.3 nM under setting [2].
As for “UGAUAACAUGUAGGAUAUCCAGCAUUGACCAUCGGAGAAGGACAUGAGGAUCACCCAUGUACCGAUACAAUGGGAUAAGGGAAU”, the “apparent Kd” value worked out at 16.1 nM under setting [1] and 18.6 nM under setting [2].
As to “GUUUAGUGAGGAUAUGUGGCUUCGAUCGUGCGAGGGCGGCUACAGAAGGCACAUGAGGAUCACCCAUGUUCCUC”, the “apparent Kd” value came to 155 nM under setting [1] and 428 nM under setting [2].
Taken in the same sequence, the figures for “CGUGUGUGAGGAUAUGACAAUGGUAUCUUCGGAUACCAUUGUCAGAAGGUACAUGAGGAUCACCCAUGUAGAUC” were 37.7 nM and 70.3 nM.
